≈ marks a conversion by molar mass, not a printed value. Calls of active or inactive are those of the source.
Key:
[1] = Selectivity index, ratio of cytotoxicity against pig LLC-PK1 cells to IC50 for Cryptococcus neoformans ATCC 90113; type: toxicity, cell-based; settings: read-out: Selectivity Index
[2] = Selectivity index, ratio of cytotoxicity against african green monkey Vero cells to IC50 for Cryptococcus neoformans ATCC 90113; type: toxicity, cell-based; settings: read-out: Selectivity Index
[3] = Selectivity index, ratio of cytotoxicity against human SKOV3 cells to IC50 for Cryptococcus neoformans ATCC 90113; type: toxicity, cell-based, SK-OV-3; settings: read-out: Selectivity Index
[4] = Selectivity index, ratio of cytotoxicity against human BT549 cells to IC50 for Cryptococcus neoformans ATCC 90113; type: toxicity, cell-based, BT-549; settings: read-out: Selectivity Index
[5] = Selectivity index, ratio of cytotoxicity against human KB cells to IC50 for Cryptococcus neoformans ATCC 90113; type: toxicity, cell-based; settings: read-out: Selectivity Index
[6] = Selectivity index, ratio of cytotoxicity against human SK-MEL cells to IC50 for Cryptococcus neoformans ATCC 90113; type: toxicity, cell-based; settings: read-out: Selectivity Index
[7] = system: LLC-PK1; experiment: Cytotoxicity against pig LLC-PK1 cells assessed as cell viability after 48 hrs by neutral red uptake assay; type: cell-based, Sus scrofa; settings: llc-pk1, 48 h
In short: (§1)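 Neutral red uptake assay on human cancer lines (SK-MEL, KB, BT-549, SK-OV-3) and noncancerous mammalian cells (VERO, LLC-PK1). Highest tested concentration was 10 µg/mL.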

[8] = system: Vero; experiment: Cytotoxicity against african green monkey Vero cells assessed as cell viability after 48 hrs by neutral red uptake assay; type: cell-based; settings: chlorocebus sabaeus; in short: as §1
[9] = system: SK-OV-3; experiment: Cytotoxicity against human SKOV3 cells assessed as cell viability after 48 hrs by neutral red uptake assay; type: cell-based; settings: sk-ov-3, 48 h; in short: as §1
[10] = system: KB; experiment: Cytotoxicity against human KB cells assessed as cell viability after 48 hrs by neutral red uptake assay; type: cell-based; in short: as §1
[11] = system: BT-549; experiment: Cytotoxicity against human BT549 cells assessed as cell viability after 48 hrs by neutral red uptake assay; type: cell-based; settings: bt-549, 48 h; in short: as §1
[12] = system: SK-MEL; experiment: Cytotoxicity against human SK-MEL cells assessed as cell viability after 48 hrs by neutral red uptake assay; type: cell-based; in short: as §1
[13] = system: Cryptococcus neoformans; experiment: Ratio of amphotericin MFC to compound MFC for Cryptococcus neoformans ATCC 90113 after 70-74 hrs by CLSI method; type: functional
[14] = system: Cryptococcus neoformans; experiment: Ratio of amphotericin MIC to compound MIC for Cryptococcus neoformans ATCC 90113 after 70-74 hrs by CLSI method; type: functional
[15] = system: Cryptococcus neoformans; experiment: Ratio of amphotericin IC50 to compound IC50 for Cryptococcus neoformans ATCC 90113 after 70-74 hrs by CLSI method; type: functional
[16] = system: Escherichia coli; experiment: Antibacterial activity against Escherichia coli ATCC 35218 assessed as growth inhibition after 16-20 hrs by CLSI method; type: functional, organism-based
[17] = system: Aspergillus fumigatus; experiment: Antifungal activity against Aspergillus fumigatus assessed as growth inhibition; type: functional, organism-based
[18] = system: Pichia kudriavzevii; experiment: Antifungal activity against Candida krusei assessed as growth inhibition; type: functional, organism-based
[19] = system: Nakaseomyces glabratus; experiment: Antifungal activity against Candida glabrata assessed as growth inhibition; type: functional, organism-based
[20] = system: Candida albicans; experiment: Antifungal activity against Candida albicans assessed as growth inhibition; type: functional, organism-based
[21] = system: Staphylococcus aureus; experiment: Antibacterial activity against methicillin-resistant Staphylococcus aureus ATCC 33591 assessed as growth inhibition after 16-20 hrs by CLSI method; type: functional, organism-based
[22] = system: Staphylococcus aureus; experiment: Antibacterial activity against Staphylococcus aureus ATCC 29213 assessed as growth inhibition after 16-20 hrs by CLSI method; type: functional, organism-based
[23] = system: Cryptococcus neoformans; experiment: Antifungal activity against Cryptococcus neoformans ATCC 90113 assessed as growth inhibition after 70-74 hrs by CLSI method; type: functional, organism-based; settings: Cryptococcus neoformans, ATCC 90113; for IC50: read-out: IC50

Question: Which selectivity ratio [1] does the source give for `CC(C)(C)c1ccc(-c2nc(C[C@H](N)C(=O)N[C@@H](CCCNC(=N)N)C(=O)NCc3ccccc3)c[nH]2)cc1` here?
Answer: The selectivity ratio was over 62.5.

Question: And the selectivity ratio [2]?
Answer: The selectivity ratio was over 62.5.

Question: What about the selectivity ratio [3] of the same compound?
Answer: Its selectivity ratio is over 62.5.

Question: And the selectivity ratio [4]?
Answer: Its selectivity ratio is over 62.5.

Question: What about the selectivity ratio [5] of the same compound?
Answer: The selectivity ratio was over 62.5.

Question: What about the selectivity ratio [6] of the same compound?
Answer: Its selectivity ratio is over 62.5.

Question: And the Activity [7]?
Answer: The Activity was over 10 µg/mL.

Question: And the Activity [8]?
Answer: The Activity was over 10 µg/mL.

Question: And the Activity [9]?
Answer: The Activity was over 10 µg/mL.

Question: What about the Activity [10] of the same compound?
Answer: The Activity was over 10 µg/mL.

Question: And the Activity [11]?
Answer: The Activity was over 10 µg/mL.

Question: What about the Activity [12] of the same compound?
Answer: Its Activity is over 10 µg/mL.

Question: And the Ratio [13]?
Answer: The Ratio was over 4.

Question: What about the Ratio [14] of the same compound?
Answer: The Ratio was over 4.

Question: And the “Ratio IC50” value [15]?
Answer: Its value is over 4.

Question: What about the “growth inhibition (GI)” value [16] of the same compound?
Answer: The value was “inactive”.

Question: And the “growth inhibition (GI)” value [17]?
Answer: The value was “inactive”.

Question: What about the “growth inhibition (GI)” value [18] of the same compound?
Answer: The value was “inactive”.

Question: And the “growth inhibition (GI)” value [19]?
Answer: Its value is “inactive”.

Question: And the “growth inhibition (GI)” value [20]?
Answer: The value was “inactive”.

Question: And the IC50 [21]?
Answer: The IC50 was “Not Active”.

Question: And the MBC [21]?
Answer: Its MBC is “inactive”.

Question: And the MIC [21]?
Answer: Its MIC is “inactive”.

Question: And the IC50 [22]?
Answer: Its IC50 is 15.9 µg/mL (≈ 29.8 µM).

Question: And the MBC [22]?
Answer: The MBC was “inactive”.

Question: And the MIC [22]?
Answer: The MIC was “inactive”.

Question: What about the MFC [23] of the same compound?
Answer: Its MFC is 0.31 µg/mL (≈ 0.582 µM).

Question: What about the MIC [23] of the same compound?
Answer: Its MIC is 0.31 µg/mL (≈ 0.582 µM).

Question: And the IC50 [23]?
Answer: Its IC50 is 0.16 µg/mL (≈ 0.3 µM).

Question: What does the source list for `N=C(N)NCCC[C@H](NC(=O)[C@@H](N)Cc1c[nH]c(-c2ccc(-c3ccccc3)cc2)n1)C(=O)NCc1ccccc1`?
Answer: selectivity ratio [1]: > 50; selectivity ratio [2]: > 50; selectivity ratio [3]: > 50; selectivity ratio [4]: > 50; selectivity ratio [5]: > 50; selectivity ratio [6]: > 50; Activity [7]: > 10 µg/mL; Activity [8]: > 10 µg/mL; Activity [9]: > 10 µg/mL; Activity [10]: > 10 µg/mL; Activity [11]: > 10 µg/mL; Activity [12]: > 10 µg/mL; growth inhibition (GI) [16]: inactive; growth inhibition (GI) [17]: inactive; growth inhibition (GI) [18]: inactive; growth inhibition (GI) [19]: inactive; growth inhibition (GI) [20]: inactive; IC50 [21]: Not Active; MBC [21]: inactive; MIC [21]: inactive; IC50 [22]: 12.8 µg/mL (≈ 23.2 µM); MBC [22]: inactive; MIC [22]: inactive; MFC [23]: 0.31 µg/mL (≈ 0.561 µM); MIC [23]: 0.31 µg/mL (≈ 0.561 µM); IC50 [23]: 0.2 µg/mL (≈ 0.362 µM)

Reference: ChEMBL document CHEMBL3132745, “Synthesis and Antimicrobial Activities of His(2-aryl)-Arg and Trp-His(2-aryl) Classes of Dipeptidomimetics” (Medchemcomm, 2014)
